Format in all cases: cell-based
Test [1] addresses T1, Serine/threonine-protein kinase Nek9 (Homo sapiens) (UniProt Q8TD19).
T1 sequence (whole entry): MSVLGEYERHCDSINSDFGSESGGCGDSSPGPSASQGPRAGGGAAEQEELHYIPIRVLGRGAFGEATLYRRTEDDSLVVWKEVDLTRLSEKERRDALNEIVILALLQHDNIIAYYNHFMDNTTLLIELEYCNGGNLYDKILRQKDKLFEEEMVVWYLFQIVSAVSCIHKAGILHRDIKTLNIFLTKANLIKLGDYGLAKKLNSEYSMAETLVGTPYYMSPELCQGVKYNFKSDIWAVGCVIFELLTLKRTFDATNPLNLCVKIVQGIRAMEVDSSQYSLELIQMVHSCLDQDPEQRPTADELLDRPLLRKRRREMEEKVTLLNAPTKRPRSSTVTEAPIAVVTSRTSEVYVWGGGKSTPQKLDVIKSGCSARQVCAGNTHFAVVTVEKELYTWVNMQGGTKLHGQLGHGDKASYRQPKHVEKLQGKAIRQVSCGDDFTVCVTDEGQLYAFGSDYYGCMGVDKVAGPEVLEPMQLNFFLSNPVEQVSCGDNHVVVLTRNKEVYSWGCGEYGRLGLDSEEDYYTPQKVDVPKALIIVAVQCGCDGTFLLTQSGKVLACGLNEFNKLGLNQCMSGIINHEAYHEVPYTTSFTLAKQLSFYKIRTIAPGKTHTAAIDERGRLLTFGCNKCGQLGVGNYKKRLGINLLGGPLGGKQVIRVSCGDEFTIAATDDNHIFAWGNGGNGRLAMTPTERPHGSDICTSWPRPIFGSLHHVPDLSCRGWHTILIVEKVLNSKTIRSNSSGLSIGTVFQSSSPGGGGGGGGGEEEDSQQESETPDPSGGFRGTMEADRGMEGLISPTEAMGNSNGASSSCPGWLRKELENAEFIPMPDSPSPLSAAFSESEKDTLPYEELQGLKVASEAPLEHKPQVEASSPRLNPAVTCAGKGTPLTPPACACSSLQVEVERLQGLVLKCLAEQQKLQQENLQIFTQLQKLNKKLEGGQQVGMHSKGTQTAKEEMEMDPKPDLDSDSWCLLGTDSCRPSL
Put plainly: Inhibition of NEK9 in human SKCO1 cells at 1 uM after 4 hrs using biotin labeled DIKTLNIFLTK probe by mass-spectrometric analysis relative to control. The procedure, abridged: (§1)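 Live SK-CO-1 cells exposed to compound at 1 μM or DMSO for 4 h (KiNativ). Lysates then labeled with lysine-reactive ATP/ADP-biotin probe, and probe-labeled kinase peptides quantified by mass spectrometry. Percent inhibition of probe-dependent recovery calculated relative to DMSO-treated cells.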

Test [2] has as its target T2, Inhibitor of nuclear factor kappa-B kinase subunit beta (Homo sapiens) (UniProt O14920).
T2 sequence (whole entry): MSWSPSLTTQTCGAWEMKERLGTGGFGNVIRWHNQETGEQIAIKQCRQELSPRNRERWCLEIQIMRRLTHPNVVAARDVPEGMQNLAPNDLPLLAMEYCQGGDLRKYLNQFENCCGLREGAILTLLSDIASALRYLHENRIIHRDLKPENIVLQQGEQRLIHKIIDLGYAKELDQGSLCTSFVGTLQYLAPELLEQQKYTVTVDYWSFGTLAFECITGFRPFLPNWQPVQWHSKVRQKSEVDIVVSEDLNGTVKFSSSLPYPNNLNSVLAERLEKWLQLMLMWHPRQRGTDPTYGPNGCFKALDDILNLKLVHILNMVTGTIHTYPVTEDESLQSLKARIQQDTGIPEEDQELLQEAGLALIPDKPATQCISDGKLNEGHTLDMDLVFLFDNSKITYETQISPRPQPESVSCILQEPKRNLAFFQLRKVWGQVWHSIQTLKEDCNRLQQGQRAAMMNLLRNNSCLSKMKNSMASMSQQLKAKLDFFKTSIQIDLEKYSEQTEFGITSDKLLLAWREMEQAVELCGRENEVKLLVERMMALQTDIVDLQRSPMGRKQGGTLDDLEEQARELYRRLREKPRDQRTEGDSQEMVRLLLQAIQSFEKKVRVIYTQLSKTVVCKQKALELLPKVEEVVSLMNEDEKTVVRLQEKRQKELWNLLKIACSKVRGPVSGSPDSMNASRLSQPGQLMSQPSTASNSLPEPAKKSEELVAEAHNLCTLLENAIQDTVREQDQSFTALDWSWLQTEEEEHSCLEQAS
Put plainly: Inhibition of IKKb in human SKCO1 cells at 1 uM after 4 hrs using biotin labeled DLKPENIVLQQGEQR probe by mass-spectrometric analysis relative to control.

The target in test [3] is Cyclin-dependent kinase 17 (Homo sapiens) (UniProt Q00537). Put plainly: Inhibition of PCTAIRE2 in human SKCO1 cells at 1 uM after 4 hrs using biotin labeled SKLTENLVALKEIR probe by mass-spectrometric analysis relative to control. The procedure, abridged: as §1
The target in test [4] is T3, Serine/threonine-protein kinase tousled-like 1 (Homo sapiens) (UniProt Q9UKI8).
T3 sequence (whole entry): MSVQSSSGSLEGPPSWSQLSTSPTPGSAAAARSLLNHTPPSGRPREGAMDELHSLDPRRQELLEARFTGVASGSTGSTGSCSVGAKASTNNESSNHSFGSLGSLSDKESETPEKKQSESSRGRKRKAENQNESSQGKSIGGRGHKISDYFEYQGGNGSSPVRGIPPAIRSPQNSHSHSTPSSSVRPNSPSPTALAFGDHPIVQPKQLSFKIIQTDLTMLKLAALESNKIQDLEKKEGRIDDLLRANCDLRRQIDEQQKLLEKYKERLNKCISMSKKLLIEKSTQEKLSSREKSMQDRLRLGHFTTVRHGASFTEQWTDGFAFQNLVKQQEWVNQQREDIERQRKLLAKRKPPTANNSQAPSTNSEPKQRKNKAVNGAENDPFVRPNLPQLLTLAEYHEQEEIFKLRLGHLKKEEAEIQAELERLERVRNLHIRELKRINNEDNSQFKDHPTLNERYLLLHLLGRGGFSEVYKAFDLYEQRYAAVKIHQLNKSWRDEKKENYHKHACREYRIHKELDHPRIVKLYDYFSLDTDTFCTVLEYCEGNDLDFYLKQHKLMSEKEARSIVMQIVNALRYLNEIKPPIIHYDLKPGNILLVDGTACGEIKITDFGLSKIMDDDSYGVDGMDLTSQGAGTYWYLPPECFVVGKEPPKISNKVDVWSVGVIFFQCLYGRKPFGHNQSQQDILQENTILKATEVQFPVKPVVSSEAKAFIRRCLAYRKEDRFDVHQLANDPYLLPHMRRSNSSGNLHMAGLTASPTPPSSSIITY
Put plainly: Inhibition of TLK1 in human SKCO1 cells at 1 uM after 4 hrs using biotin labeled YLNEIKPPIIHYDLKPGNILLVDGTACEIK probe by mass-spectrometric analysis relative to control. The method in brief:
as §1

Broadly, the inhibition is the drop in the measured response relative to a control, in per cent.

Chain of Cyclin-dependent kinase 17 (Homo sapiens) (Q00537 whole entry, looked up): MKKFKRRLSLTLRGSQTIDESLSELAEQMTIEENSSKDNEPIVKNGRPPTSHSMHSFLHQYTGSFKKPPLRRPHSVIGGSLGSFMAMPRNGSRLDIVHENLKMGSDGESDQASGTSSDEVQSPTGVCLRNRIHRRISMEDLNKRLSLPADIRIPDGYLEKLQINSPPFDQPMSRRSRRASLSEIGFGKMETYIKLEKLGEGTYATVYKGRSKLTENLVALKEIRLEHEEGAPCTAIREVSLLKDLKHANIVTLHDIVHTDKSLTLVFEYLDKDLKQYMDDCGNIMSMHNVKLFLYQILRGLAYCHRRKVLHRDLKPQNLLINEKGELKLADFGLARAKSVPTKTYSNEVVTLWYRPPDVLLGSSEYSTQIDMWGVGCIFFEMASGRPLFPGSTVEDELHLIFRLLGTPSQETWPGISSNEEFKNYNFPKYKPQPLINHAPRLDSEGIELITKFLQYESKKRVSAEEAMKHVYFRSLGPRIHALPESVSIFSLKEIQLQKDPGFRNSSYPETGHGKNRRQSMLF

As for `C=CC(=O)Nc1ccccc1Oc1nc(Nc2cnn(CCOC)c2)ncc1Cl`, the inhibition in test [1] is 9%; in test [2], -9%; in test [3], 21.9%; in test [4], 11.3%.

In the case of `COc1cc(O)c2c(c1)/C=C/C[C@H](O)[C@H](O)C(=O)/C=C\C[C@H](C)OC2=O`, the inhibition in test [1] was 24.7%; in test [2], -3%; in test [3] it was 21.2%; in test [4] it was 19.3%.

In the case of `C=CC(=O)Nc1ccccc1Nc1nc(Nc2ccc(N3CCN(C)CC3)cc2)ncc1Cl`, the inhibition in test [1] was 3.2%; in test [2] it was 15.3%; in test [3], 3.7%; in test [4], 2.3%.

The record behind these values is ChEMBL document CHEMBL4118021, “Studies of TAK1-centered polypharmacology with novel covalent TAK1 inhibitors” (Bioorg Med Chem, 2017).
